The values that follow come from ChEMBL document CHEMBL1140247, “The identification, synthesis, protein crystal structure and in vitro biochemical evaluation of a new 3,4-diarylpyrazole class of Hsp90 inhibitors” (Bioorg Med Chem Lett, 2005).

What all share (format): functional
In test [1] the target is ATP-dependent molecular chaperone HSP82 (Saccharomyces cerevisiae S288c) (UniProt P02829). Put plainly: Inhibition of yeast Hsp90 ATPase activity at 40 uM.
Test [2] has as its system HCT-116. Nature of the test: Inhibition of HCT116 human colon cancer cell proliferation. The method in brief:
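HCT116 colon cancer cells; growth inhibition measured by sulforhodamine B (SRB) assay; GI50 derived.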

In test [3] the target is ATP-dependent molecular chaperone HSP82 (Saccharomyces cerevisiae S288c, UniProt P02829). Put plainly: Inhibition of yeast Hsp90 ATPase activity. In short, it runs like this:
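Yeast Hsp90 ATPase activity assay. Original conditions were 1 mM ATP substrate, incubated 3 h at 37 °C. Later optimised conditions used lower ATP and enzyme concentrations, with overnight incubation at 37 °C. IC50 values derived.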

Each structure is given as a SMILES string. Where “and” joins values, the source holds several entries; their conditions need not be identical. Equal values may be shown once. Bounds are passed on as bounds.

Sequence of ATP-dependent molecular chaperone HSP82 (Saccharomyces cerevisiae S288c) (P02829 whole entry, looked up): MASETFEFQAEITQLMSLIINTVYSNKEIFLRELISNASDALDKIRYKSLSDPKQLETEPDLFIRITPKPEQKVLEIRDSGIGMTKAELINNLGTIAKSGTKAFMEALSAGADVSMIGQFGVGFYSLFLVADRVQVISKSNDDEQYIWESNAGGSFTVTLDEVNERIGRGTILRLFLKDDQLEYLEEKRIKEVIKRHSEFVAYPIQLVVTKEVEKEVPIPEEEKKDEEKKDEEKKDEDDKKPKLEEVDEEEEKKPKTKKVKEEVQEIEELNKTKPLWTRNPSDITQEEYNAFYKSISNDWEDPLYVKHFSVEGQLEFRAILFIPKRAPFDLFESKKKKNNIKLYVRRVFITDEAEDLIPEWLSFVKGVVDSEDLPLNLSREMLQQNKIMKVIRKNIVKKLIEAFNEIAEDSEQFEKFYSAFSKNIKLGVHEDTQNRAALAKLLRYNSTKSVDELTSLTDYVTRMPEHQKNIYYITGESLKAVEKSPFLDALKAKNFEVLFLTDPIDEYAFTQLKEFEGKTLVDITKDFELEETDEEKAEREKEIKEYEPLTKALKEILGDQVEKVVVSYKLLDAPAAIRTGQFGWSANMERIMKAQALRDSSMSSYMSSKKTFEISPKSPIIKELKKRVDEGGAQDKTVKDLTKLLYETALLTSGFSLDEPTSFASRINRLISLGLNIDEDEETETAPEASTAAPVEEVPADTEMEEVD
Sequence of ATP-dependent molecular chaperone HSP82 (P02829 whole entry): as the sequence (P02829 whole entry, looked up) above

Take `Cc1n[nH]c(-c2ccc(O)cc2O)c1-c1ccc2c(c1)OCCO2`: the inhibition in test [1] was 26%. For the molecule `Cc1n[nH]c(-c2cc(Cl)c(O)cc2O)c1-c1ccc(OCCCC#N)cc1`, growth in test [2] was halved (GI50) at 3.6 µM. The molecule also had a half-maximal inhibitory concentration (IC50) in test [3] of less than 1 µM. As for `N#CCCCOc1ccccc1-c1cn[nH]c1-c1cc(Cl)c(O)cc1O`, it took 31 µM to inhibit growth in test [2] by half (GI50). Further, the 50% inhibitory concentration (IC50) in test [3] amounted to 12.8 µM. The matching figures for `Oc1cc(O)c(-c2n[nH]cc2-c2ccc3c(c2)OCCO3)cc1Cl`: 23 µM and 1.6 µM.

With `CCC(C)c1cc(-c2n[nH]cc2-c2ccc3c(c2)OCO3)c(O)cc1O` (stereo not given), in test [3], 22.3 µM corresponded to half-maximal inhibition (IC50). `CCC(C)c1cc(-c2[nH]ncc2-c2ccc3c(c2)OCO3)c(O)cc1O` (stereo not given) had an inhibition in test [1] of 64%. Turning to `N#CCCCOc1ccc(-c2cn[nH]c2-c2cc(Cl)c(O)cc2O)cc1`, the GI50 in test [2] was determined as 6.8 µM. In test [3], this molecule came in with an IC50 of less than 1 µM.

Molecule `COc1cc(O)c(-c2[nH]ncc2-c2ccc3c(c2)OCO3)cc1C(C)C` returned an inhibition in test [1] of 20%. Take `COc1ccc(-c2cn(C)nc2-c2cc(Cl)c(O)cc2O)cc1OC`: in test [3], the half-inhibitory concentration (IC50) was more than 100 µM. In test [1], `Cc1n[nH]c(-c2ccc(O)cc2O)c1Oc1ccc(F)cc1` displayed an inhibition of 0%. Regarding `Cc1n[nH]c(-c2cc(Cl)c(O)cc2O)c1-c1ccccc1`, the concentration for 50% growth inhibition (GI50) in test [2] is 6.4 µM. The same molecule gave a 50% inhibitory concentration (IC50) in test [3] of 1.65 µM. Take `COc1ccc(-c2c[nH]nc2-c2cc(Cl)c(O)cc2O)cc1OC`: the GI50 in test [2] was determined as 13 µM. Moreover, half-maximal inhibition in test [3] (IC50) required 2.4 µM. Molecule `COc1ccc(-c2[nH]nc(C)c2-c2ccc3c(c2)OCCCO3)c(O)c1` returned an inhibition in test [1] of 25%. The same measure, in the same setting: as for `CCC(C)c1cc(-c2[nH]ncc2-c2ccccc2)c(O)cc1OC` (stereo not given), the figure is 10%.

`Oc1cc(O)c(-c2n[nH]cc2-c2ccc(-c3ccc(F)cc3)cc2)cc1Cl` yielded a GI50 in test [2] of 11 µM. In test [3], this molecule had an IC50 of 1.55 µM. Turning to `Cc1[nH]nc(-c2cc(Cl)ccc2O)c1-c1ccc2c(c1)OCCO2`, the half-maximal inhibitory concentration (IC50) in test [3] came to 25.5 µM. Take `COc1ccc(-c2c[nH]nc2-c2cc(C(C)C)c(OC)cc2O)cc1`: in test [1], the inhibition worked out at 13%. On the same count and under the same terms, next, `CC(C)c1cc(-c2[nH]ncc2-c2nc3ccccc3s2)c(O)cc1O`: 15%.

With `N#CCCCOc1cccc(-c2cn[nH]c2-c2cc(Cl)c(O)cc2O)c1`, in test [2], the 50% growth inhibitory concentration (GI50) was 30 µM. In addition, the half-maximal inhibitory concentration (IC50) in test [3] is 2.4 µM. In turn, `CCc1cc(-c2[nH]nc(C)c2-c2ccc3c(c2)OCCO3)c(O)cc1O` returned a 50% growth inhibitory concentration (GI50) in test [2] of 4.1 µM. In test [1], this molecule came in with an inhibition of 79%. Take `CCc1cc(-c2n[nH]c(C)c2-c2ccc3c(c2)OCCO3)c(O)cc1O`: the IC50 in test [3] is 8.9 µM and 7.1 µM. Turning to `COC1=C2CC(C)C[C@H](OC)C(O)C(C)/C=C(\C)[C@H](OC(N)=O)[C@@H](OC)/C=C\C=C(/C)C(=O)NC(=CC1=O)C2=O` (single isomer, unassigned) [GELDANAMYCIN], growth in test [2] was halved (GI50) at 0.067 µM. Also, the inhibition in test [1] is 90%. Consider `CCCc1cc(-c2[nH]nc(C)c2-c2ccc3c(c2)OCCO3)c(O)cc1O`, for which the IC50 in test [3] worked out at 46.1 µM. The molecule also displayed an inhibition in test [1] of 25%. On to `C=CCNC1=C2CC(C)C[C@H](OC)C(O)C(C)/C=C(\C)[C@H](OC(N)=O)[C@@H](OC)/C=C\C=C(/C)C(=O)NC(=CC1=O)C2=O` (single isomer, unassigned) [TANESPIMYCIN], for which, in test [2], the GI50 was found to be 0.021 µM. Also, the inhibition in test [1] was determined as 80%. In test [3], `Cc1n[nH]c(-c2ccc(O)c(Cl)c2)c1-c1ccc2c(c1)OCCO2` registered an IC50 of more than 100 µM.

As for `CCC(C)c1cc(-c2[nH]ncc2-c2ccc3c(c2)OCCO3)c(O)cc1OC` (stereo not given), in test [1], the inhibition amounted to 0%. In test [2], `Cc1[nH]nc(-c2cc(Cl)c(O)cc2O)c1-c1ccc2c(c1)OCCO2` yielded a 50% growth inhibitory concentration (GI50) of 4 µM. The molecule further yielded an IC50 in test [3] of less than 1 µM.
